Shown are actives, neighbours in structure and some others; about 3.5% of the full set was active somewhere.
RGS4 act = RGS4 potentiators or activators, primary screen, cell-based, HEK293 M3R inducible RGS4, calcium flux. AID 463111, 2010. B-score at 10 µM. carbachol calcium flux Fluo4; hits give low values. 310,000 tested, 0.92% active;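 active = B-score of the integrated calcium signal more than 4 SD below the library mean, with starting fluorescence not abnormally high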;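 note: negative B-score means reduced calcium response which marks RGS4 activation or potentiation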
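test system = HEK293 cells with stable M3R and inducible RGS4 | schedule = recording 10 s baseline at 1 Hz, 100 s post-agonist | technique = Fluo4-AM (2 µM) calcium-flux fluorescence, kinetic read | measure = Agonist-evoked peak-minus-minimum fluorescence over baseline, integrated ratio, B score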
MrgX1 antagonist = antagonists of human MrgX1 receptor, primary screen, HEK293 cells, Fluo-4 calcium flux; Mas-related G-protein coupled receptor member X1 (Homo sapiens), Q96LB2; BAM8-22 antagonism; hits give low values; B-score at 10 µM; 310,000 tested, 1.3% active;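 active = calcium-response B-score plate-corrected more than 3 library SD below zero, starting fluorescence within 5 deviations, no agonist response on first addition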;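 note: peak minus trough fluorescence over baseline after final BAM8-22 challenge near maximal dose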
Target sequence (Q96LB2 whole entry, looked up): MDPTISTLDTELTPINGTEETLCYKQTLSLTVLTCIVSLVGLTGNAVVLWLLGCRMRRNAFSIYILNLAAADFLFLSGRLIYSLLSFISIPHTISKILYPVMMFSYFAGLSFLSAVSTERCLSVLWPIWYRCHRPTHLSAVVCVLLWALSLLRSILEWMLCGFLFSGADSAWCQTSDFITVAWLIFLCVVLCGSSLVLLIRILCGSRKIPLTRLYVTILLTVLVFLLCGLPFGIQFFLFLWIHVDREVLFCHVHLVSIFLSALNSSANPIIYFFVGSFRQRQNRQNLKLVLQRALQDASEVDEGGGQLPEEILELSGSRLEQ
MrgX1 PAM = positive allosteric modulators of MrgX1, primary screen, HEK293 cells, Fluo-4 calcium flux | FDSS; hits give high values | B-score at 10 µM | AID 588675, 2011 | 310,000 tested, 0.63% active;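 active = plate-corrected calcium response at least 3 library SD above typical, normal starting fluorescence, not activating the receptor alone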;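 note: compound read alongside a low EC10 to EC30 dose of BAM8-22 agonist; peak minus trough fluorescence over baseline measured at the second addition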
MrgX1 agonist = agonists of human MrgX1 receptor, primary screen, HEK293 cells, Fluo-4 calcium flux; Mas-related G-protein coupled receptor member X1 (Homo sapiens), Q96LB2; Fluo-4 calcium fluorescence, agonist mode; hits give high values; B-score at 10 µM; 310,000 tested, 0.44% active; AID 588627, 2011;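 active = calcium response B-score plate-corrected fluorescence ratio at least 3 library SD, with starting fluorescence B-score inside 5 SD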
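Material: MrgX1-expressing HEK293 cells / Dosing: compound as first of three additions / Incubation: overnight seeding, then 1 h dark dye loading / Signal: Fluo-4 NW calcium fluorescence / Evaluation: B-scored fluorescence response ratio / Benchmarks: positive and negative control wells on each plate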
RGS4 inh = RGS4 inhibitors, primary screen, cell-based, HEK293 M3R inducible RGS4, calcium flux; Fluo-4 calcium flux; hits give high values; triggered by carbachol at its EC20; AID 463165, 2010; 310,000 tested, 0.45% active; B-score at 10 µM; Regulator of G-protein signaling 4 (Homo sapiens), P49798;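 active = B-score, a plate-corrected calcium signal, over three deviations above library mean, with baseline fluorescence within five deviations of library mean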;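 note: RGS4 expression induced by doxycycline in cells with stable M3 receptor; B-score is computed from the integrated fluorescence ratio over baseline after carbachol; higher B-score means a larger calcium signal and so more RGS4 inhibition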
Target sequence (P49798 whole entry, looked up): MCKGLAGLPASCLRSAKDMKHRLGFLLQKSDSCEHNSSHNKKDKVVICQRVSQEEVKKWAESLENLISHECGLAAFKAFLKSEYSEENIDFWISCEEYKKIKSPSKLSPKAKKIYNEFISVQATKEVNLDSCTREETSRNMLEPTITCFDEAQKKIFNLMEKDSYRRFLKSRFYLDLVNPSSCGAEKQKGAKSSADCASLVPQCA
RGS4 block valid = enhanced carbachol calcium response, M3R/RGS4 cells, RGS4 inhibitor project, cell-based, validation screen, HEK293 M3R/RGS4, calcium flux; shares compounds with RGS4 inh; carbachol calcium Fluo-4 fluorescence; carbachol added at its EC20; 0 = buffer wells, 100 = carbachol control; calcium response, % at 10 µM; 1,700 tested, 65% active;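 active = duplicate-averaged calcium response above the buffer-only control mean plus 5 SD of those controls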;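 note: integrated fluorescence ratio F max minus min over baseline F0; higher response in RGS4-induced cells means RGS4 inhibition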
M3R Ca ctr = carbachol calcium response in non-induced M3R cells, confirmation, counter-screen for RGS4 inhibitor project, cell-based, HEK293 M3R; carbachol calcium Fluo-4; submaximal (EC20) carbachol stimulus; buffer wells 0%, carbachol control wells 100%; 1,900 tested, 20% active; activity (percent), % at 10 µM; shares compounds with RGS4 inh; call rule not given here;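 note: RGS4 induction absent so cells express M3R without RGS4; higher means more calcium signal and flags a non-specific hit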
RGS4 inh ctr2 = second RGS4 inhibitor counter-screen in uninduced cells lacking carbachol; 1,900 tested, 22% active; HEK293 M3R/RGS4 non-induced, Fluo-4 calcium, no carbachol; normalised: buffer wells 0%, carbachol wells 100%; shares compounds with RGS4 inh; calcium response (agonist-mode artifact), % at 10 µM; AID 493001;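 active = duplicate-averaged calcium rise in uninduced cells above buffer wells' mean plus 5 SD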
A number is an active result; . = inactive; / = no result given.

SMILES	RGS4 act	MrgX1 antagonist	MrgX1 PAM	MrgX1 agonist	RGS4 inh	RGS4 block valid	M3R Ca ctr	RGS4 inh ctr2
CCc1nnc(NC(=O)c2cc(-c3ccncc3)nc3ccccc23)s1	.	.	.	.	4.9	18%	.	.
COc1cc(/C=C(\C#N)C(N)=O)ccc1OS(=O)(=O)c1ccc(C)cc1	.	.	.	43	4.9	30%	40%	31%
C/C(CCc1oc2c(Br)cc(Br)cc2c1-c1ccc(C)o1)=N\O	.	.	.	.	11	.	.	.
Brc1ccc(-c2ccc(/C=N/Nc3nc(N4CCOCC4)nc(N4CCOCC4)n3)o2)cc1	.	.	.	.	.	/	/	/
CC1CC1C(=O)Nc1nc2ccc(S(C)(=O)=O)cc2s1 (configuration not stated)	.	.	.	.	6.1	.	.	.
O=C(NCCCN1CCCC1=O)c1sc2ccccc2c1Cl	.	.	.	.	.	/	/	/
COCCNC(=S)N(CCCO)Cc1cc2cc3c(cc2[nH]c1=O)OCCO3	.	.	.	.	.	.	.	.
CCN1C(=O)c2cccc3c(S(=O)(=O)Nc4ccncc4)ccc1c23	.	.	.	.	.	/	/	/
CC(=O)Nc1cccc(C(=O)/C=C/c2ccc(N(C)C)cc2)c1	.	.	.	63	.	.	.	156%
CCN1C(=O)/C(=C\c2ccncc2)SC1=Nc1ccc(C)c(C)c1	.	.	.	.	8.16	30.5%	.	.
COc1cc(CN2CC(=O)N(c3cc(Cl)ccc3C)C2=S)cc(OC)c1OC	.	.	.	.	.	/	/	/
C[C@]12C(=O)N(c3ccc(Cl)cc3)C(=O)N1[C@@H]1c3ccccc3OC[C@@H]1[C@H]2c1ccccc1	.	.	.	.	.	.	.	.
COc1ccc(N(CC(=O)Nc2ccccc2C(F)(F)F)C2=NC3CS(=O)(=O)CC3S2)cc1 (configuration not stated)	.	.	.	.	.	/	/	/
Cc1c([N+](=O)[O-])cc(C(=O)Nc2ccc(NC(=O)c3ccco3)cc2)cc1[N+](=O)[O-]	.	.	.	.	.	/	/	/
O=Cc1ccc(OC(=O)Cc2ccc(F)cc2)cc1	.	.	.	.	.	/	/	/
O=C1CN(S(=O)(=O)c2cc(C(=O)O)ccc2Cl)c2ccccc2N1	.	.	.	.	.	/	/	/
COc1ccccc1C(=O)Nc1ccc2c(c1)nc1n2CCN(C2CCCCC2)C1	.	.	.	.	.	/	/	/
CSc1ccccc1OCc1cc(C(=O)NCCC2CCCCO2)no1 (configuration not stated)	.	.	.	.	11	.	.	.
Cc1nc2cc(C(=O)O)ccc2n1-c1ccccc1	.	.	.	.	.	/	/	/
Cc1cccc(C)c1NC(=O)COC(=O)c1cccc2c1C(=O)c1ccccc1C2=O	.	.	.	.	.	/	/	/
Cc1ccc(CNC(=O)C2CCN(S(=O)(=O)c3ccc4c(c3)CC(C)N4C(=O)C3CCC3)CC2)o1 (configuration not stated)	.	.	.	.	.	/	/	/
CC1CN(C(=O)CCC(=O)NCc2ccc(Cl)cc2)c2ccccc2O1 (configuration not stated)	.	.	.	.	.	/	/	/
COc1ccc(-c2[nH]ncc2CN2CCN(c3ccc(F)cc3)CC2)cc1	.	.	.	.	.	/	/	/
CC1(C)CC(NC(=O)c2coc(=O)c(Br)c2)CC(C)(C)N1	.	.	.	.	4.7	17%	.	.
O=C(NCCCN1CCOCC1)C(C(=O)NCCCN1CCOCC1)c1ncc(C(F)(F)F)cc1Cl	.	.	.	.	.	/	/	/
SMILES	RGS4 act	MrgX1 antagonist	MrgX1 PAM	MrgX1 agonist	RGS4 inh	RGS4 block valid	M3R Ca ctr	RGS4 inh ctr2
Cc1cccc(C)c1OCCNC(=O)C(=O)NCc1ccco1	.	.	.	.	.	/	/	/
O=Cc1cn(CCC(=O)O)nc1-c1cccc(Cl)c1	.	.	.	.	.	/	/	/
O=C(N/N=C/c1c[nH]c2ccccc12)C1CC1c1ccccc1 (configuration not stated)	.	.	.	.	5.6	9.5%	36%	11%
Cc1ccccc1N1CC(C(=O)Nc2ccncc2)CC1=O (configuration not stated)	.	.	.	.	.	/	/	/
COCCCNC(=O)c1cn(Cc2c(F)cccc2Cl)nn1	.	.	.	.	5.1	.	.	.
COc1ccc(C2=Nn3c(nnc3-c3ccccc3OC)SC2)cc1OC	.	.	.	.	8.2	20%	34%	.
COCCNC(=S)N(CCO)Cc1cc2cc3c(cc2[nH]c1=O)OCO3	.	.	.	.	.	.	.	.
C[C@H](NC(=O)c1ccc(Cl)cc1)C(=O)NCCc1ccc(S(N)(=O)=O)cc1	.	.	.	.	.	/	/	/
O=C(Nc1cccc(NC(=O)c2ccccc2)n1)c1ccccc1	.	.	.	.	.	/	/	/
COc1cc2nc(Nc3ccc(C)c(Cl)c3)nc(N)c2cc1OC	.	.	.	.	.	/	/	/
CCOC(=O)[C@@H]1[C@H]2COc3ccccc3[C@@H]2N2C(=O)N(c3cccc(Cl)c3)C(=O)[C@]12C	.	.	.	.	.	.	.	.
NC(=S)N/N=C/c1ccc(-n2nncc2-c2ccc(Cl)cc2)cc1	.	.	.	.	38.8	23.0%	64.5%	.
Cn1c(C(=O)N[C@@H](C(=O)O)c2ccccc2)cc2cc(F)ccc21	.	.	.	.	.	/	/	/
CN(C)c1ccc(C2(c3ccc(N(C)C)cc3)OC(=O)c3cc(N)ccc32)cc1	.	.	.	.	.	/	/	/
Cc1ccccc1NC(=O)C1C2CCCCC21 (configuration not stated)	.	.	.	.	.	/	/	/
COC(=O)CSc1[nH]c2ccc(F)cc2c1[N+](=O)[O-]	.	.	.	.	19	34%	.	.
CCc1ccc(N2CC(C(=O)N/N=C/c3cc([N+](=O)[O-])ccc3O)CC2=O)cc1 (configuration not stated)	.	.	.	.	.	/	57%	.
